The record followed here is ChEMBL document CHEMBL1144404, “Aminoimidazolylmethyluracil analogues as potent inhibitors of thymidine phosphorylase and their bioreductive nitroimidazolyl prodrugs” (J Med Chem, 2005).

Data set [1] in a line: Bioavailability in mouse (dose 20 mg/kg p.o.). As to conditions: in vivo, po; call rule not given here. The format is ADME, organism-based. In short, it runs like this:
(§1)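 Mice given a single dose by ip (10 mg/kg), oral (20 mg/kg) or iv (2 mg/kg) route. Blood sampled over 24 h after dosing; plasma analysed for parent compound. PK parameters (Cmax, Tmax, AUC, T1/2, F, C0, Cl, Vdss) derived from plasma concentration-time profiles.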

Data set [2] is described as follows: Maximum time to attain Cmax in mice after oral administration of 20 mg/kg. Set-up: dose 20 mg/kg, route oral. The following applies: mouse, in vivo. The class given is ADME, organism-based. In short, it runs like this: as §1
Data set [3] can be described thus: Bioavailability in mouse (dose 10 mg/kg i.p.). The class given is ADME, organism-based. The following applies: in vivo, ip. In short, it runs like this:
as §1

Data set [4] is described as follows: Maximum plasma concentration in mice after intraperitoneal administration of 10 mg/kg. Also noted: dose 10 mg/kg, route intraperitoneal. The format is ADME, organism-based. As to conditions: mouse, ip. In short, it runs like this: as §1
A short description of data set [5]: Bioavailability in mouse (dose 2 mg/kg i.v.). The class given is ADME, organism-based. As to conditions: in vivo, iv. The procedure, abridged: as §1
Data set [6] is described as follows: Area under concentration-time curve for the compound was measured in mice after oral administration of 20 mg/kg. Also noted: dose 20 mg/kg, route oral. As to conditions: mouse, in vivo. The class given is ADME, organism-based. In short, it runs like this:
as §1

Data set [7] can be described thus: Half-life was measured in mice after intravenous administration of 2 mg/kg. The following applies: mouse, in vivo. The class given is ADME, organism-based. Also noted: dose 2 mg/kg, route intravenous. In short, it runs like this: as §1
A short description of data set [8]: Half-life was measured in mice after intraperitoneal administration of 10 mg/kg. Also noted: dose 10 mg/kg, route intraperitoneal. As to conditions: mouse, in vivo, ip. The class given is ADME, organism-based. The procedure, abridged:
as §1

The nature of data set [9]: Half-life was measured in mice after oral administration of 20 mg/kg. Also noted: dose 20 mg/kg, route oral. As to conditions: mouse, in vivo. The class given is ADME, organism-based. The procedure, abridged:
as §1

The nature of data set [10]: Steady state volume of distribution was measured in mice after intravenous administration of 2 mg/kg. The class given is ADME, organism-based. Also noted: dose 2 mg/kg, route intravenous. As to conditions: mouse, in vivo, read-out: Vdss. The procedure, abridged: as §1
Data set [11] in a line: Clearance at time 0 was measured in mice after intravenous administration of 2 mg/kg. The class given is ADME, organism-based. Also noted: dose 2 mg/kg, route intravenous. As to conditions: mouse, in vivo. In short, it runs like this:
as §1

Data set [12] in a line: Maximum time to attain Cmax in mice after intraperitoneal administration of 10 mg/kg. The following applies: mouse, in vivo, ip. Also noted: dose 10 mg/kg, route intraperitoneal. The class given is ADME, organism-based. The procedure, abridged:
as §1

Data set [13] is described as follows: Concentration at time 0 was measured in mice after intravenous administration of 2 mg/kg. Set-up: dose 2 mg/kg, route intravenous. The class given is ADME, organism-based. As to conditions: mouse, in vivo. In short, it runs like this: as §1
Data set [14] in a line: Area under concentration-time curve for the compound was measured in mice after intraperitoneal administration of 10 mg/kg. The format is ADME, organism-based. Set-up: dose 10 mg/kg, route intraperitoneal. As to conditions: mouse, in vivo, ip. The procedure, abridged: as §1
The nature of data set [15]: Maximum plasma concentration in mice after oral administration of 20 mg/kg. The class given is ADME, organism-based. Set-up: dose 20 mg/kg, route oral. The following applies: mouse. In short, it runs like this: as §1
The nature of data set [16]: Area under concentration-time curve for the compound was measured in mice after intravenous administration of 2 mg/kg. The class given is ADME, organism-based. Also noted: dose 2 mg/kg, route intravenous. As to conditions: mouse, in vivo. The procedure, abridged:
as §1

The target of data set [17] is T1, Thymidine phosphorylase (Homo sapiens, UniProt P19971).
T1 sequence (P19971 whole entry): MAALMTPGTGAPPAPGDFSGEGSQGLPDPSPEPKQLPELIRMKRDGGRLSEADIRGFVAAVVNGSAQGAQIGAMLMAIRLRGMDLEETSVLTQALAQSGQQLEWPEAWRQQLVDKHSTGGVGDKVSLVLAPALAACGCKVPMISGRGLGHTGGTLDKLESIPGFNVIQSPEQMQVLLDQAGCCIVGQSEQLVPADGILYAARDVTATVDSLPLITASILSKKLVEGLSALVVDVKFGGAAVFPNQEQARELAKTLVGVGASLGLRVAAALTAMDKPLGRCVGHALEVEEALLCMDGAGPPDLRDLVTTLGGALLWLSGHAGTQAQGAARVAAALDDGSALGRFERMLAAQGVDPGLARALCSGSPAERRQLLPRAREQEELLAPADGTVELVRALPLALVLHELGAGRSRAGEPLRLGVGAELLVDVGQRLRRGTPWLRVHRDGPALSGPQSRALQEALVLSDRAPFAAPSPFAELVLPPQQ
The data set can be described thus: Inhibitory concentration against human thymidine phosphorylase.

The target of data set [18] is Thymidine phosphorylase (Escherichia coli K-12, UniProt P07650). The data set can be described thus: Inhibitory concentration against thymidine phosphorylase of Escherichia coli.
Chain of Thymidine phosphorylase (Escherichia coli K-12, UniProt P07650) (P07650 whole entry): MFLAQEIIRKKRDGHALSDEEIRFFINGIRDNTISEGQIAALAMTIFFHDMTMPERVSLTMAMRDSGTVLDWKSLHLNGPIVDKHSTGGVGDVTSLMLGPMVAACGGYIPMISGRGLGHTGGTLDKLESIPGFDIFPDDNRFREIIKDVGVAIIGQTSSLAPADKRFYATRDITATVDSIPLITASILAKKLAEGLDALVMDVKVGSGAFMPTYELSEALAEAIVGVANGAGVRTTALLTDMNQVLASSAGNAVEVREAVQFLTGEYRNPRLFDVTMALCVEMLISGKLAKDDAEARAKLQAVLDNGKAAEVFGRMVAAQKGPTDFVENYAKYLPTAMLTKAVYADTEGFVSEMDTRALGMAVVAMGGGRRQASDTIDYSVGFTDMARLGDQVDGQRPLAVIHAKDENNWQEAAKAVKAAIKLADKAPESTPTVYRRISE
A short description of data set [19]: Maximum concentration was measured in mice after intraperitoneal administration of 10 mg/kg. The class given is ADME, organism-based. As to conditions: mouse, in vivo, ip. Also noted: dose 10 mg/kg, route intraperitoneal. The procedure, abridged: as §1

SMILES strings stand for the structures.

Broadly, the Tmax is the time from dosing to the highest level. A word on the Cmax: it is the highest concentration seen after dosing. The half-life is how long it takes for the measured level to halve. In general, clearance refers to the volume of plasma or blood freed of the substance per unit of time. Read a high clearance as efficient removal. Regarding `Nc1[nH]cc[n+]1Cc1[nH]c(=O)[nH]c(=O)c1Br`, the values for the bioavailability in data set [1] and in data set [3] were 33% and 103%, respectively. The Tmax is 60 min in data set [2] and 5 min in [12]. In addition, the Cmax was determined as 5080 ng/mL in data set [4] and 350 ng/mL in data set [15]. Also, the F entry in [5] is “Not Active”. For the same compound, the AUC came to 0.968 µg/h/mL in [6], 1.505 µg/h/mL in data set [14] and 0.292 µg/h/mL in data set [16]. For the same compound, the results for the half-life in data set [7], in data set [8] and in data set [9] were 12 min, 60 min and 132 min, respectively. Also, in [10], the Vd turned out to be 1.3 L/kg. This compound also yielded a clearance in [11] of more than 72 mL/min/kg. Further, in data set [13], the C0 worked out at 3750 ng/mL.
What is called IC50 is the concentration that gives 50% inhibition. Turning to `O=c1[nH]c(Cn2cnc([N+](=O)[O-])c2)c(Br)c(=O)[nH]1`, the IC50 in [17] was 181 µM; in [18], 6.6 µM.
In turn, `Nc1c[n+](Cc2nc(O)nc(O)c2Br)c[nH]1` had an IC50 in data set [18] of 6.5 µM.
For the compound `O=c1[nH]c(Cn2cnc([N+](=O)[O-])c2)c(Cl)c(=O)[nH]1`, the IC50 in [17] was determined as 200 µM; in data set [18], 7 µM.
On the same counts, the results for `Nc1c[n+](Cc2cc(O)nc(O)n2)c[nH]1` are 143 µM and 101 µM.
On the same counts, the results for `O=[N+]([O-])c1cn(Cc2cc(O)nc(O)n2)cn1` are 500 µM and 13.8 µM.
Turning to `Nc1c[n+](Cc2nc(O)nc(O)c2Cl)c[nH]1`, the IC50 in data set [18] stood at 7.3 µM.
As for `Cl.N=C1CCCN1Cc1[nH]c(=O)[nH]c(=O)c1Cl` [TIPIRACIL HYDROCHLORIDE], the bioavailability in [1] was 52%; in data set [3], more than 100%. Moreover, the figures for the Tmax in [2] and in [12] were 60 min and 4.98 min, respectively. Further, the F entry in [5] is recorded as “Not Active”. The AUC worked out at 0.99 µg/h/mL in data set [6], 1.658 µg/h/mL in [14] and 0.19 µg/h/mL in data set [16]. Besides, the values for the half-life in data set [7], in data set [8] and in data set [9] were 6 min, 48 min and 102 min, respectively. Further, the Vd in data set [10] came out at 2.1 L/kg. The compound also registered a clearance in [11] of more than 72 mL/min/kg. The same compound returned a C0 in [13] of 942 ng/mL. In addition, the Cmax was 4450 ng/mL in data set [19] and 391 ng/mL in [15].
